Measurements reported in article PMC4314522 (Molecular Metabolism, 2014).
Read-outs that look alike come from different tables or passages of the source.

Legend:
human GPR40 [1] = target: T1, human GPR40 (Homo sapiens, UniProt O14842); assay: IP turnover assay in transiently transfected COS-7 cells; format: cell-based; conditions: for Emax: COS-7, read-out: IP3 (in vitro) Emax
human GPR40 [2] = target: T1, human GPR40; assay: cAMP accumulation assay in transiently transfected COS-7 cells; format: cell-based; conditions: for Stimulation of cAMP accumulation (in words): COS-7 transfected with GPR40
[3] = tested on: mouse colonic crypt cultures (WT); assay: Total GLP-1 release from primary colonic crypt cultures, WT mice; format: cell-based; conditions: 1 μM ligand, 2 h, relative to basal (vehicle)
Procedure, shortened: (§1)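 Colonic crypts from male C57BL/6 littermates were collagenase-digested and seeded on Matrigel. […] Next day, cells were exposed to ligands for 2 h at 37 °C, in triplicate, in standard solution with 0.1% fatty-acid-free BSA and 10 mM glucose. Synthetic ligands were in DMSO; ALA was BSA-complexed at 6:1 molar. Total GLP-1 was measured by electrochemiluminescent immunoassay, expressed as fold over vehicle basal.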

human GPR40 [4] = target: T1, human GPR40; format: binding
human GPR40 [5] = target: T1, human GPR40; format: binding; remark: listed apart in the source
[6] = tested on: mouse colonic crypt cultures GPR40 (−/−); assay: Total GLP-1 release from primary colonic crypt cultures, Gpr40 KO mice; format: cell-based; conditions: 1 μM ligand, 2 h, relative to basal (vehicle)
Procedure, shortened: as §1

plasma GLP-1 = assay: Plasma total GLP-1 after oral gavage in fasted mice; format: in vivo, mouse; conditions: 30 mg/kg oral, 30 min, overnight fasted mice; vehicle about 5 pmol/L
plasma GIP = assay: Plasma GIP after oral gavage in fasted mice; format: in vivo, mouse; conditions: 30 mg/kg oral, 30 min, overnight fasted mice
PK experiments = conditions: mouse, in vivo, po, 30 mg/kg
[7] = phase-II studies, cited from earlier work

T1 sequence (O14842 whole entry): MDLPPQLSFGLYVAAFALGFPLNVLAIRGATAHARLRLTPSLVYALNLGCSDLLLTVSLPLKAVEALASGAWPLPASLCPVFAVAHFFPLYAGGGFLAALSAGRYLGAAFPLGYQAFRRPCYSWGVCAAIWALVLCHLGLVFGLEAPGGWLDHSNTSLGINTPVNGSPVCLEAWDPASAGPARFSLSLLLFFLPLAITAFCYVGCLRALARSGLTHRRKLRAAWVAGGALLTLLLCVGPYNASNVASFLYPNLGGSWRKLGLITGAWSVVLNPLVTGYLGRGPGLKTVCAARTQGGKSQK

Row | Compound | EC50 (human GPR40 [1]) [µM] | Emax (human GPR40 [1]) [%] | EC50 (human GPR40 [2]) [µM] | Stimulation of cAMP accumulation (in words) (human GPR40 [2]) | tGLP-1 (ex vivo) release, WT [3] [fold change] | Binding (in vitro) [3H]L358: positive or negative competitive binding (human GPR40 [4]) | IC50 (human GPR40 [4]) [µM] | Binding (in vitro) [3H]AM-1638: positive or negative competitive binding (human GPR40 [5]) | IC50 (human GPR40 [5]) [µM] | cAMP potency, fold lower than the potency for IP-accumulation (human GPR40 [2]; cAMP EC50 versus IP EC50) [fold] | tGLP-1 (ex vivo) release, GPR40 (−/−) [6] [fold change] | Plasma GLP-1, median of all experiments (plasma GLP-1) [pmol/L] | Plasma GIP, median of all experiments (plasma GIP; vehicle 53 pmol/L) [pmol/L] | Cmax (PK experiments) [µM] | Significance of plasma GIP increase (in words) (plasma GIP) | Effect on HbA1c ([7]; without signs of hypoglycemia) | Effect on plasma GLP-1 [7]
1 | CC/C=C\C/C=C\C/C=C\C/C=C\C/C=C\C/C=C\CCC(=O)O [DHA, docosahexaenoic acid] | 12 | 56 ± 6 | > 1000 | not able to stimulate cAMP accumulation meaningfully |  |  |  |  |  |  |  |  |  |  |  |  | 
2 | CC(C)c1noc(C2CCN(c3ncnc(Nc4ccc(S(C)(=O)=O)cc4F)c3[N+](=O)[O-])CC2)n1 [AR231453] |  |  |  |  | 4.7 ± 0.3 |  |  |  |  |  |  |  |  |  |  |  | 
3 | COc1ccc(F)c(-c2ccc(COc3cccc([C@@H](CC(=O)O)C4CC4)c3)cc2C2=CCCC2(C)C)c1 [AM-1638] | 0.0251 | 170 ± 14 |  | stimulated cAMP accumulation robustly | 3.0 ± 0.54 | (neg) | 0.026 | (pos) | 0.029 | 7 | 1.1 ± 0.07 | 29 | 383 | 11 |  |  | 
4 | Cc1cc(OCCCS(C)(=O)=O)cc(C)c1-c1cccc(COc2ccc3c(c2)OC[C@H]3CC(=O)O)c1 [TAK-875, fasiglifam] |  | 98 ± 4 |  | no or very limited stimulation of cAMP production | 1.5 ± 0.08 | (pos) |  | (neg) |  |  | 1.1 ± 0.12 | 10.8 |  | 2 | only increased plasma GIP significantly in one of the three experiments | decreased HbA1c as efficiently as sulfonylurea | no effect
